≈ marks a conversion by molar mass, not a printed value.

For assay [1], the system named is Pseudomonas aeruginosa. As to the kind of experiment: […] activity against Pseudomonas aeruginosa K1119 after 24 hrs. The format is functional. The settings on record: K1119, 24 h. The procedure, abridged: (§1)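 Strains grown on nutrient agar for 24 h at 37 °C before testing. Broth microdilution MIC used an inoculum of 5 × 10⁵ CFU, prepared in normal saline (9 g/L) against a 0.5 McFarland standard. Plates were incubated at 37 °C, then MTT (5 mg/mL methanolic stock) was added for 20 min. Growth was scored by colour change.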

In assay [2] the test system is Staphylococcus aureus. As to the kind of experiment: Antibacterial activity against Staphylococcus aureus SA-1199B overexpressing NorA MDR efflux pump after 24 hrs. The format is functional. In short, it runs like this:
as §1

Assay [3] deals with Staphylococcus aureus. The assay can be described thus: Antibacterial activity against Staphylococcus aureus ATCC 25923 after 24 hrs. The assay is classed as functional. The settings on record: ATCC 25923, 24 h. The procedure, abridged: as §1
Assay [4] concerns Pseudomonas aeruginosa. As to the kind of experiment: […] activity against Pseudomonas aeruginosa K767 after 24 hrs. The format is functional. The settings on record: K767, 24 h. The procedure, abridged: as §1
Assay [5] relates to Staphylococcus aureus. As to the kind of experiment: Antibacterial activity against Staphylococcus aureus EMRSA-16 after 24 hrs. The format is functional. The settings on record: EMRSA-16, 24 h. The procedure, abridged: as §1
In assay [6] the test system is Staphylococcus aureus. The assay can be described thus: Antibacterial activity against Staphylococcus aureus XU212 overexpressing TetK tetracycline efflux pump after 24 hrs. The format is functional. The settings on record: XU212, 24 h. In short, it runs like this:
as §1

Assay [7] concerns Staphylococcus aureus. As to the kind of experiment: Antibacterial activity against Staphylococcus aureus EMRSA-15 after 24 hrs. The assay is classed as functional. The settings on record: EMRSA-15, 24 h. In short, it runs like this: as §1
Assay [8] deals with Staphylococcus aureus. As to the kind of experiment: Antibacterial activity against Staphylococcus aureus RN4220 overexpressing MsrA macrolide efflux protein after 24 hrs. The format is functional. The settings on record: RN4220, 24 h. In short, it runs like this:
as §1

Assay [9] deals with Mycolicibacterium smegmatis. The assay can be described thus: Antimycobacterial activity against Mycobacterium smegmatis ATCC 14468 after 72 hrs by MTT assay. The format is functional. The settings on record: ATCC 14468, 72 h. The procedure, abridged: (§2)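 Mycobacteria were grown on Columbia agar with 7% defibrinated horse blood, subcultured, and incubated 72 h at 37 °C before the assay. Broth microdilution MIC used an inoculum of 5 × 10⁵ CFU in normal saline, set against a 0.5 McFarland standard. Plates were incubated at 37 °C, then MTT (5 mg/mL methanolic stock) was added for 20 min. Growth was read by colour change.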
Background: Tetrazolium assays rely on reduction of a dye to a coloured formazan, in cell work by metabolically active cells.

Assay [10] deals with Mycolicibacterium fortuitum. As to the kind of experiment: Antimycobacterial activity against Mycobacterium fortuitum ATCC 6841 after 72 hrs by MTT assay. The format is functional. The settings on record: ATCC 6841, 72 h. The procedure, abridged: (§3)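 Mycobacterium strains were subcultured on Columbia agar with 7% defibrinated horse blood at 37 °C for 72 h before assay. The inoculum was 5 × 10⁵ CFU in normal saline (9 g/L), set against a 0.5 McFarland standard. Microtiter plates were incubated at 37 °C. MIC was read after adding MTT (5 mg/mL methanolic stock) for 20 min, with growth shown by colour change.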

In assay [11] the test system is Mycolicibacterium smegmatis. The assay can be described thus: Antimycobacterial activity against Mycobacterium smegmatis MC2 2700 expressing Mycobacterium tuberculosis fatty acid synthase 1 gene after 72 hrs by MTT assay. The settings on record: MC2 2700, 72 h. The format is functional. The procedure, abridged: as §2
For the next assay, the system named is Mycolicibacterium phlei. As to the kind of experiment: Antimycobacterial activity against Mycobacterium phlei ATCC 11758 after 72 hrs by MTT assay. The settings on record: ATCC 11758, 72 h. The format is functional. In short, it runs like this:
as §3

For assay [12], the system named is Salmonella typhimurium. The assay can be described thus: […] activity against Salmonella enterica serovar Typhimurium L354 after 24 hrs. The format is functional, Salmonella enterica subsp. enterica serovar Typhimurium. The settings on record: L354, 24 h. The procedure, abridged: (§4)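 The microdilution inoculum was 5 × 10⁵ CFU in normal saline (9 g/L), matched to a 0.5 McFarland standard. Plates were incubated at 37 °C. MTT (5 mg/mL methanolic stock) was added for 20 min, and colour change indicated growth for the MIC readout.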

Assay [13] deals with Salmonella typhimurium. The assay can be described thus: […] activity against Salmonella enterica serovar Typhimurium L10 after 24 hrs. The settings on record: L10, 24 h. The format is functional, Salmonella enterica subsp. enterica serovar Typhimurium. In short, it runs like this: as §4

The term MIC denotes the least concentration at which growth counts as inhibited. Read a high MIC as weaker potency. Consider `CCn1cc(C(=O)O)c(=O)c2cc(F)c(N3CCNCC3)cc21` [NORFLOXACIN], for which the MIC against Pseudomonas aeruginosa [1] came to 6.2 µM (≈ 1.98 µg/mL); against Staphylococcus aureus [2], 100 µM; against Staphylococcus aureus [3] it was 3.1 µM; against Pseudomonas aeruginosa [4], 6.2 µM (≈ 1.98 µg/mL).
As for `CC[C@H](C)C(=O)c1c(O)cc(O)cc1OC/C=C(\C)C/C=C/C(C)(C)O` [OLYMPICIN B], the MIC against Staphylococcus aureus [5], against Staphylococcus aureus [6], against Staphylococcus aureus [7], against Staphylococcus aureus [8], against Staphylococcus aureus [2] and against Staphylococcus aureus [3] was 64 µg/mL each time.
As to `C=C(C)C(O)CC/C(C)=C/COc1cc(O)cc(O)c1C(=O)C(C)CC` (stereo unspecified) [OLYMPICIN C], the minimal inhibitory concentration (MIC) with Staphylococcus aureus [5], in the assay with Staphylococcus aureus [6], in the assay on Staphylococcus aureus [7], in the assay with Staphylococcus aureus [8], against Staphylococcus aureus [2] and against Staphylococcus aureus [3] was 64 µg/mL each time.
Consider `Cc1onc(-c2ccccc2)c1C(=O)N[C@@H]1C(=O)N2[C@@H]1SC(C)(C)[C@@H]2C(=O)O` [OXACILLIN], for which the results for the minimal inhibitory concentration (MIC) with Staphylococcus aureus [5] and in the assay on Staphylococcus aureus [7] were 1280 µM and 79 µM, respectively.
Take `CC[C@@H](CO)NCCN[C@@H](CC)CO` [ETHAMBUTOL]: the MIC (in [9]; in assay [10]; in assay [11]; against Mycolicibacterium phlei) was 2.4 µM (≈ 0.49 µg/mL) in each case.
Regarding `C=C(C)C(CC/C(C)=C/COc1cc(O)cc(O)c1C(=O)C(C)CC)OO` (stereo unspecified) [OLYMPICIN D], the MIC with Staphylococcus aureus [5], against Staphylococcus aureus [6], with Staphylococcus aureus [7], in the assay on Staphylococcus aureus [8], in the assay on Staphylococcus aureus [2] and against Staphylococcus aureus [3] was 64 µg/mL in each case.
Consider `NNC(=O)c1ccncc1` [ISONIAZID], for which the MIC was determined as 14.6 µM (≈ 2 µg/mL) in assay [9], 29.2 µM (≈ 4 µg/mL) in [10], 14.6 µM (≈ 2 µg/mL) in assay [11] and 14.6 µM (≈ 2 µg/mL) against Mycolicibacterium phlei.
Take `CN(C)[C@@H]1C(O)=C(C(N)=O)C(=O)[C@@]2(O)C(O)=C3C(=O)c4c(O)cccc4[C@@](C)(O)[C@H]3C[C@@H]12` [TETRACYCLINE]: the MIC against Salmonella typhimurium [12] came to 2.3 µM (≈ 1.02 µg/mL); in the assay with Staphylococcus aureus [6], 288 µM; with Salmonella typhimurium [13], 2.3 µM (≈ 1.02 µg/mL).
Take `CC[C@H](C)C(=O)c1c(O)cc(O)cc1OC/C=C(\C)CCC=C(C)C` [OLYMPICIN A]: the MIC is above 1000 µM against Salmonella typhimurium [12]; 2.9 µM against Staphylococcus aureus [5]; 2.9 µM in the assay on Staphylococcus aureus [6]; 1.45 µM with Staphylococcus aureus [7]; above 1000 µM in the assay with Salmonella typhimurium [13]; 2.9 µM in the assay with Staphylococcus aureus [8]. The minimum inhibitory concentration (MIC) is above 1000 µM against Pseudomonas aeruginosa [1]; 11.6 µM (≈ 4.02 µg/mL) in assay [9]; 23.2 µM (≈ 8.04 µg/mL) in assay [10]; 2.9 µM against Staphylococcus aureus [2]; 2.9 µM in the assay on Staphylococcus aureus [3]; 11.6 µM (≈ 4.02 µg/mL) in assay [11]. In addition, the minimum inhibitory concentration (MIC) was above 1000 µM in the assay on Pseudomonas aeruginosa [4] and 11.6 µM (≈ 4.02 µg/mL) in the assay with Mycolicibacterium phlei.
`CC[C@H]1OC(=O)[C@H](C)[C@@H](O[C@H]2C[C@@](C)(OC)[C@@H](O)[C@H](C)O2)[C@H](C)[C@@H](O[C@@H]2O[C@H](C)C[C@H](N(C)C)[C@H]2O)[C@](C)(O)C[C@@H](C)C(=O)[C@H](C)[C@@H](O)[C@]1(C)O` [ERYTHROMYCIN] registered an MIC with Staphylococcus aureus [8] of 349 µM.
For `CCC(C)C(=O)c1c(O)cc(O)cc1OC/C=C(\C)CCC1OC1(C)C` (stereo unspecified) [OLYMPICIN E], the minimum inhibitory concentration (MIC) in the assay with Staphylococcus aureus [5], against Staphylococcus aureus [6], against Staphylococcus aureus [7], in the assay with Staphylococcus aureus [8], in the assay with Staphylococcus aureus [2] and with Staphylococcus aureus [3] was 64 µg/mL throughout.

Source of the values: ChEMBL document CHEMBL2021901, “Antibacterial acylphloroglucinols from Hypericum olympicum” (2012).
